The target of assay [1] is Pepsin A (Sus scrofa) (UniProt P00791). Kind of assay: In vitro Inhibitory activity against porcine Pepsin at 10e-5 (M). Summed up:
(§1)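 Assayed against purified porcine pepsin or bovine cathepsin D by a method described previously. Results given as percent inhibition at 10^-5 M.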

Assay [2] addresses T1, Cathepsin D (Bos taurus) (UniProt P80209).
T1 sequence (whole entry): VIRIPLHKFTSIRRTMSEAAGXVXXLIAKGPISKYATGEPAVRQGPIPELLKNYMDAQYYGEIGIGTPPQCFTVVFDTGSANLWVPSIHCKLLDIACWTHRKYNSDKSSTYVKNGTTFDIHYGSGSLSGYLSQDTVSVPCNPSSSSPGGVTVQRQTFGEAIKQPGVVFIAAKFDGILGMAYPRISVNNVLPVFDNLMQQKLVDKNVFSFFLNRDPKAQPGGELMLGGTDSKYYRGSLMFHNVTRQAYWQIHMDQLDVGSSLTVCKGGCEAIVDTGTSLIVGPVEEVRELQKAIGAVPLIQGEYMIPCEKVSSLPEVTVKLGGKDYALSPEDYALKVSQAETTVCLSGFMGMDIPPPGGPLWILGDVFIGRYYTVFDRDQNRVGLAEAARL
Kind of assay: In vitro Inhibitory activity against Bovine cathepsin D at 10e-5 (M). The essentials: as §1

The target in assay [3] is T2, Renin (Homo sapiens, UniProt P00797).
T2 sequence (P00797 whole entry): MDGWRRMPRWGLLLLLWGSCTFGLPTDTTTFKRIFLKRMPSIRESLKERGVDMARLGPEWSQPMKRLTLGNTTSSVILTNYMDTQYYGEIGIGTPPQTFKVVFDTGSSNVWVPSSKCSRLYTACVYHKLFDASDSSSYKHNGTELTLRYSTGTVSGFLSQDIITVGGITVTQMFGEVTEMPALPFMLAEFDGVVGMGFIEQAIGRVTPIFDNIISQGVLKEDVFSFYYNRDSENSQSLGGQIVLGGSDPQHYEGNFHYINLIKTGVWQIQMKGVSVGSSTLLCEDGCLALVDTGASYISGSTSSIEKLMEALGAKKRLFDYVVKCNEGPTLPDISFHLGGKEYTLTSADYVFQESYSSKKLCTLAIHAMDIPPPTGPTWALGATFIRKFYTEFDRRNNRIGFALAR
Kind of assay: In vitro inhibitory activity was tested against purified human renal renin.

Assay [4] concerns the target T3, Renin (Homo sapiens) (UniProt P00797).
T3 sequence (whole entry): T2 sequence (P00797 whole entry)
Kind of assay: In vitro inhibitory activity against renin at 10e-5 M.

In assay [5] the target is T2, Renin. In words: In vitro inhibitory activity against renin.
Assay [6] concerns the target T3, Renin (Homo sapiens). Kind of assay: In vitro Inhibitory activity against Renin at 10e-9 (M). Summed up:
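Purified human renin, procedure as reported earlier. Results given as percent inhibition at 10^-9 M.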

For assay [7], the target named is Pepsin A (Homo sapiens) (UniProt P0DJD9). Kind of assay: In vitro inhibitory activity against Human pepsin at 10e-5 M. The essentials: (§2)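 Human gastricsin and pepsin isolated from gastric juice by IRC-50 ion exchange with pH elution. Hemoglobin substrate; gastricsin run at pH 3.1, pepsin at pH 2.0. After trichloroacetic acid precipitation, supernatant absorbance read at 280 nm. Results given as percent inhibition at 10^-5 M.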

For assay [8], the target named is T4, Gastricsin (Homo sapiens) (UniProt P20142).
T4 sequence (whole entry): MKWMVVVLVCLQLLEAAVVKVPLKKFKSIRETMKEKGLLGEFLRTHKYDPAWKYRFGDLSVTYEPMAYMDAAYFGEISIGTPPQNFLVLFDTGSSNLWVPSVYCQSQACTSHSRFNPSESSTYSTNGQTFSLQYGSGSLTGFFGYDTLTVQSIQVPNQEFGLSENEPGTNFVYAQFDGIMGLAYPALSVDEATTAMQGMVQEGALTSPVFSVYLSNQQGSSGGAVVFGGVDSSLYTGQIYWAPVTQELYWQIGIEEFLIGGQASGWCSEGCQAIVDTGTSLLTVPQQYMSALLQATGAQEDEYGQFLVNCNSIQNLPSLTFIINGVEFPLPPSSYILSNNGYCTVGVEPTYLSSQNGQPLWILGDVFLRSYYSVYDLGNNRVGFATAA
Kind of assay: In vitro Inhibitory activity against human Gastricsin at 10e-5 (M). The essentials: as §2

Assay [9] concerns the target T3, Renin (Homo sapiens). In words: In vitro inhibitory activity against renin at 10e-6 (M).

Where a SMILES comes first, the peptide text is derived from it. [ ]: non-standard residue; d: D form. The star is where a group is joined. Leu(ol) = CC(C)C[C@H](N)CO; Boc = CC(C)(C)OC(=O)*

Sequence of Pepsin A (Sus scrofa) (P00791 whole entry, looked up): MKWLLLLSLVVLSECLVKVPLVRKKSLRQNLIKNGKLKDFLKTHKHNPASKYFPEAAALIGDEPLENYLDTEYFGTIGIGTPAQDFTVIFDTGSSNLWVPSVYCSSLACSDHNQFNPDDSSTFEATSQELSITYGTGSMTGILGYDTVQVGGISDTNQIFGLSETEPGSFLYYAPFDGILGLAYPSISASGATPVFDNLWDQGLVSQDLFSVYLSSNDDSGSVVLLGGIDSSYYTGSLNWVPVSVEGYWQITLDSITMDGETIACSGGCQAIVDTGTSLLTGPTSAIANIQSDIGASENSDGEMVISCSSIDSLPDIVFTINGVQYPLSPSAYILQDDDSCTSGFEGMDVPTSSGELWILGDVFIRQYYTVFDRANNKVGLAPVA
Sequence of Pepsin A (Homo sapiens) (P0DJD9 whole entry, looked up): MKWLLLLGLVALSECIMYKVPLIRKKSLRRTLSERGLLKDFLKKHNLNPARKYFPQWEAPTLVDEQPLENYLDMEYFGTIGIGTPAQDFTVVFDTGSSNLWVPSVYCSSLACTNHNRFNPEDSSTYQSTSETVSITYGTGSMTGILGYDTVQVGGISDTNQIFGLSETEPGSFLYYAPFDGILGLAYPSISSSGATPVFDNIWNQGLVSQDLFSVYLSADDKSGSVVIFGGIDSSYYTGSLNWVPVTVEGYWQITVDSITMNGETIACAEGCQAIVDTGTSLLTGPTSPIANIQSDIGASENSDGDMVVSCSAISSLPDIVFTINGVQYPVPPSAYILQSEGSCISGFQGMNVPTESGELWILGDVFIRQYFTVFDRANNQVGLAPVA

With `CC(C)C[C@H](O)[C@H](O)[C@H](CC1CCCCC1)NC(=O)[C@H](Cc1ccccc1)NC(=O)[C@H](Cc1ccccc1)NC(=O)OC(C)(C)C`, the inhibition in assay [1] came to 10%; in assay [2], 0%.
`CC[C@H](O)[C@H](O)[C@H](CC1CCCCC1)NC(=O)[C@H](Cc1c[nH]cn1)NC(=O)[C@H](Cc1ccccc1)NC(=O)OC(C)(C)C` registered an IC50 in [3] of 0.6 nM.
`CC(C)C[C@@H](CCO)NC(=O)[C@H](C)NC(=O)[C@H](Cc1ccccc1)NC(=O)OC(C)(C)C`: the inhibition in assay [4] came to 0%.
In assay [5], `C[C@H](NC(=O)[C@H](Cc1ccccc1)NC(=O)OC(C)(C)C)C(=O)N[C@@H](CC1CCCCC1)[C@@H](O)CO` showed an IC50 of 350 nM. The same compound registered an inhibition in [4] of 98%.
`CC(C)C[C@H](O)[C@H](O)[C@H](CC1CCCCC1)NC(=O)[C@H](Cn1cccn1)NC(=O)[C@H](Cc1ccccc1)NC(=O)OC(C)(C)C` had an IC50 in assay [3] of 1 nM.
Still for that read-out and setting: next, `CC(C)C[C@H](NC(=O)[C@H](Cc1ccccc1)NC(=O)OC(C)(C)C)C(=O)N[C@@H](CC1CCCCC1)[C@@H](O)[C@@H](O)CC(C)C`: 0.5 nM; `CC(C)CC[C@H](O)[C@H](CC1CCCCC1)NC(=O)[C@H](Cc1c[nH]cn1)NC(=O)[C@H](Cc1ccccc1)NC(=O)OC(C)(C)C`: 10 nM; `CC(C)C[C@H](O)[C@H](O)[C@H](CC1CCCCC1)NC(=O)[C@H](Cc1c[nH]cn1)NC(=O)[C@H](C)NC(=O)OC(C)(C)C`: 200 nM.
Still for that read-out and setting: next, `CCOC(=O)N[C@@H](Cc1ccccc1)C(=O)N[C@@H](Cc1ccccc1)C(=O)N[C@@H](CC1CCCCC1)[C@@H](O)[C@@H](O)CC(C)C`: 1 nM.
Regarding `CCOC(=O)N[C@@H](Cc1ccccc1)C(=O)N[C@@H](CC(C)C)C(=O)N[C@@H](CC1CCCCC1)[C@@H](O)[C@@H](O)CC(C)C`, the inhibition in [1] was 32%; in [6], 71%; in assay [2], 23%; in assay [7], 11%; in [8] it was 7%. In assay [3], this compound returned an IC50 of 0.3 nM.
In assay [4], `CC(C)C[C@@H](CO)NC(=O)[C@H](C)NC(=O)[C@H](Cc1ccccc1)NC(=O)OC(C)(C)C` (Boc-Phe-Ala-[Leu(ol)]) had an inhibition of 9%.
With `CC(C)C[C@H](O)[C@H](O)[C@H](CC1CCCCC1)NC(=O)[C@H](C)NC(=O)[C@H](Cc1ccccc1)NC(=O)OC(C)(C)C`, the inhibition in [1], in assay [2], in [7] and in [8] was 0% each time.
`CC(C)C[C@H](NC(=O)[C@H](Cc1c[nH]cn1)NC(=O)[C@H](Cc1cccc2ccccc12)NC(=O)OCc1ccccc1)[C@@H](O)CCO`: the half-inhibitory concentration (IC50) in assay [5] was 6400 nM. The same compound returned an inhibition in assay [9] of 63%.
`CCOC(=O)N[C@@H](Cc1ccc(OC)cc1)C(=O)N[C@@H](CC(C)C)C(=O)N[C@@H](CC1CCCCC1)[C@@H](O)[C@@H](O)CC(C)C`: the IC50 in assay [3] came out at 0.2 nM.
The same measure, in the same setting: next, `CC(C)CC[C@H](O)[C@H](O)[C@H](CC1CCCCC1)NC(=O)[C@H](Cc1c[nH]cn1)NC(=O)[C@H](Cc1ccccc1)NC(=O)OC(C)(C)C`: 4 nM; `CCOC(=O)N[C@@H](Cc1ccccc1)C(=O)N[C@@H](Cc1c[nH]cn1)C(=O)N[C@@H](CC1CCCCC1)[C@@H](O)[C@@H](O)CC`: 0.5 nM.
Turning to `CC(C)C[C@H](O)[C@H](O)[C@H](CC1CCCCC1)NC(=O)[C@H](Cc1c[nH]cn1)NC(=O)[C@H](Cc1ccccc1)NC(=O)OC(C)(C)C`, the inhibition in [1] worked out at 0%; in [6], 33%; in assay [2], 0%; in assay [7] it was 0%; in [8], 0%. In assay [3], the IC50 is 35 nM.
On to `CC(C)C[C@H](NC(=O)[C@H](Cc1c[nH]cn1)NC(=O)[C@H](Cc1cccc2ccccc12)NC(=O)OCc1ccccc1)[C@@H](O)CO`, for which the inhibition in [9] came out at 52%.
Take `CC(C)C[C@H](O)[C@H](O)[C@H](CC1CCCCC1)NC(=O)[C@H](Cc1c[nH]cn1)NC(=O)[C@H](Cc1cccc2ccccc12)NC(=O)OC(C)(C)C`: the inhibition in assay [1] and in assay [2] was 0% each time.
For the compound `CC(C)CC[C@H](O)[C@H](CC(C)C)NC(=O)[C@H](Cc1c[nH]cn1)NC(=O)[C@H](Cc1ccccc1)NC(=O)OC(C)(C)C`, the 50% inhibitory concentration (IC50) in assay [3] came to 1500 nM.
As for `CCOC(=O)N[C@@H](Cc1ccccc1)C(=O)N[C@@H](CC(C)C)C(=O)N[C@@H](CC1CCCCC1)[C@@H](O)[C@@H](O)CC`, in assay [3], the IC50 turned out to be 1.1 nM.
On the same count and under the same terms, next, `CCOC(=O)N[C@@H](Cc1ccc(I)cc1)C(=O)N[C@@H](CC(C)C)C(=O)N[C@@H](CC1CCCCC1)[C@@H](O)[C@@H](O)CC(C)C`: 2.5 nM; `CC(C)C[C@H](O)[C@H](O)[C@H](CC1CCCCC1)NC(=O)[C@H](Cc1c[nH]cn1)NC(=O)[C@H](Cc1ccccc1)NC(=O)CC(C)(C)C`: 1 nM.
Consider `CC(C)C[C@H](NC(=O)[C@H](C)NC(=O)[C@H](Cc1ccccc1)NC(=O)OC(C)(C)C)[C@@H](O)CCO`, for which the inhibition in assay [4] came out at 13%.
As to `CCOC(=O)N[C@@H](CC(C)C)C(=O)N[C@@H](Cc1c[nH]cn1)C(=O)N[C@@H](CC1CCCCC1)[C@@H](O)[C@@H](O)CC(C)C`, the inhibition in assay [1] came out at 0%; in assay [6], 3%; in assay [2] it was 0%; in [7], 0%; in assay [8], 0%. The compound also registered a half-inhibitory concentration (IC50) in assay [3] of 2 nM.
Take `CCOC(=O)N[C@@H](Cc1cccc2ccccc12)C(=O)N[C@@H](CC(C)C)C(=O)N[C@@H](CC1CCCCC1)[C@@H](O)[C@@H](O)CC(C)C`: half-maximal inhibition in [3] (IC50) required 0.25 nM.
In turn, `CC(C)CN[C@@H](Cc1ccccc1)C(=O)N[C@@H](Cc1c[nH]cn1)C(=O)N[C@@H](CC1CCCCC1)[C@@H](O)[C@@H](O)CC(C)C` returned a half-maximal inhibitory concentration (IC50) in assay [3] of 0.3 nM.
Same read-out and setting: next, `CC(C)COC(=O)N[C@@H](Cc1ccccc1)C(=O)N[C@@H](Cc1c[nH]cn1)C(=O)N[C@@H](CC1CCCCC1)[C@@H](O)[C@@H](O)CC(C)C`: 1 nM; `CC(C)C[C@H](O)[C@H](O)[C@H](CC1CCCCC1)NC(=O)[C@H](Cc1c[nH]cn1)NC(=O)[C@H](Cc1ccccc1)NC(=O)C1CCCCC1`: 0.7 nM.
Compound `CC(C)C[C@H](NC(=O)[C@H](C)NC(=O)[C@H](Cc1ccccc1)NC(=O)OC(C)(C)C)[C@@H](O)CO` returned a half-maximal inhibitory concentration (IC50) in [5] of 4000 nM. This compound also returned an inhibition in assay [4] of 65%.
In turn, `COc1ccc(C[C@H](NC(=O)OC(C)(C)C)C(=O)N[C@@H](Cc2c[nH]cn2)C(=O)N[C@@H](CC2CCCCC2)[C@@H](O)[C@@H](O)CC(C)C)cc1` registered a half-maximal inhibitory concentration (IC50) in assay [3] of 1 nM.
`CCOC(=O)N[C@@H](CC(C)C)C(=O)N[C@@H](Cc1c[nH]cn1)C(=O)N[C@@H](CC1CCCCC1)[C@@H](O)[C@@H](O)CC` registered an IC50 in [3] of 10 nM.
As to `CC(C)C[C@H](O)[C@H](O)[C@H](CC1CCCCC1)NC(=O)[C@H](Cc1c[nH]cn1)NC(=O)[C@H](CC1C=NC=N1)NC(=O)OC(C)(C)C` (some centres undefined), in assay [3], inhibition was half-maximal at 55 nM (IC50).
Take `CC(C)C[C@@H](C=O)NC(=O)[C@H](C)NC(=O)[C@H](Cc1ccccc1)NC(=O)OC(C)(C)C` (Boc-Phe-Ala-Leu-aldehyde): in [4], the inhibition worked out at 49%.
In assay [5], `C[C@H](NC(=O)[C@H](Cc1ccccc1)NC(=O)OC(C)(C)C)C(=O)N[C@H](CO)CC1CCCCC1` had an IC50 of 4000 nM. For the same compound, the inhibition in assay [4] was 73%.
Turning to `CC(C)C[C@H](NC(=O)[C@H](Cc1c[nH]cn1)NC(=O)[C@H](Cc1ccccc1)NC(=O)OC(C)(C)C)[C@@H](O)[C@@H](O)CC(C)C`, the IC50 in assay [3] was 11 nM.
As to `CC(C)C[C@H](NC(=O)OC(C)(C)C)C(=O)N[C@@H](Cc1c[nH]cn1)C(=O)N[C@@H](CC1CCCCC1)[C@@H](O)[C@@H](O)CC(C)C`, the inhibition in [1], in [2], in assay [7] and in assay [8] was 0% throughout.

For orientation: inhibition means the change of the read-out against control, counted positive when it falls. The term IC50 denotes the midpoint of a concentration-inhibition curve. The low end stands for greater potency in that assay, the high end for weaker potency in that assay.

Source of the values: ChEMBL document CHEMBL1124242, “Renin inhibitors. Dipeptide analogues of angiotensinogen utilizing a dihydroxyethylene transition-state mimic at the scissile bond to impart greater inhibitory potency” (J Med Chem, 1988).
